Columns and labels:
A2780 = experiment: Inhibitory concentration in vitro for cytotoxic activity against A 2780 human ovarian carcinoma cells; assay type: functional, cell-based
Summary of the method: (§1)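 MTT assay in 96-well plates, seeding 400–1000 cells/well. Cells recover 24 h, then drug in medium is added, three wells per dose. Incubate 5 days at 37 °C in 5% CO₂. Add MTT (3 mg/mL) for 3 h, dissolve formazan in DMSO, read at 540 nm minus 620 nm. Percent growth inhibition per dose comes from duplicate experiments, reported as mean and SD; IC50 is derived from these.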

Bacillus subtilis [1] = experiment: Antimicrobial activity against Bacillus subtilis after 96 hr incubation; assay type: functional; design: concentration or dose not given beside the values
Summary of the method: (§2)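 Agar diffusion on cellulose disks loaded with 200 µg compound each. Bacteria read after 96 h, yeasts after 48 h. Activity is recorded as the radius in mm, or percent, of the inhibition zone. Squalestatin S1 (200 µg/disk) served as control in the yeast assay.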

Candida albicans [2] = experiment: Antimicrobial activity against Candida albicans after 48 hr incubation; assay type: functional; summary of the method: as §2
Escherichia coli [3] = experiment: Antimicrobial activity against Escherichia coli after 96h incubation; assay type: functional; summary of the method: as §2
Escherichia coli [4] = experiment: Antimicrobial activity against the Escherichia coli after 96 hr incubation; assay type: functional; design: concentration or dose not given beside the values; summary of the method: as §2
K562 = experiment: Inhibitory concentration in vitro for cytotoxic activity against K 562 human chronic myelogenous leukemia cells; assay type: functional, cell-based; summary of the method: as §1
[5] = tested on: Schizosaccharomyces pombe; experiment: (§3) Antimicrobial activity against Schizosaccharomyces pombe after 48 hr incubation; assay type: functional; design: concentration or dose not given beside the values; summary of the method: as §2
[6] = tested on: Schizosaccharomyces pombe; experiment: as §3; assay type: functional; summary of the method: as §2
Saccharomyces cerevisiae = experiment: Antimicrobial activity against Saccharomyces cerevisiae after 48 hr incubation; assay type: functional; summary of the method: as §2
Staphylococcus aureus [7] = experiment: Antimicrobial activity against Staphylococcus aureus after 96h incubation; assay type: functional; summary of the method: as §2
Bacillus subtilis [8] = experiment: Antimicrobial activity against Bacillus subtilis after 96h incubation; assay type: functional; summary of the method: as §2
Staphylococcus aureus [9] = experiment: The compound was evaluated for anti microbial activity against Staphylococcus aureus after 96 hr incubation; assay type: functional; design: concentration or dose not given beside the values; summary of the method: as §2
Candida albicans [10] = experiment: Anti fungal activity against Candida albicans after 48 hr incubation; assay type: functional; design: concentration or dose not given beside the values; summary of the method: as §2

Compound	IC50 (A2780) [µM]	Inhibition (Bacillus subtilis [1]) [%]	Inhibition (Candida albicans [2]) [mm]	Inhibition (Escherichia coli [3]) [mm]	Inhibition (Escherichia coli [4]) [%]	IC50 (K562) [µM]	Inhibition [5] [%]	Inhibition [6] [mm]	Inhibition (Saccharomyces cerevisiae) [mm]	Inhibition (Staphylococcus aureus [7]) [mm]	Inhibition (Bacillus subtilis [8]) [mm]	Inhibition (Staphylococcus aureus [9]) [%]	Inhibition (Candida albicans [10]) [%]
Cc1cc(/C=C/c2ccccc2)cc(=O)o1	> 50	20.5	0	17	19.3	> 50	20.5	18	0	0	18	–	–
CC(=O)Nc1ccc(C#Cc2cc(C)oc(=O)c2)cc1	–	6.8	0	0	–	–	–	0	0	16	6	18.2	–
CCCCCC/C=C/c1cc(C)oc(=O)c1	> 50	20.5	20	20	22.7	> 50	32.9	29	0	18	18	20.5	22.7
CCCCc1cc(C)oc(=O)c1	> 50	22.7	0	22	25	> 50	–	0	0	0	20	–	–
CCCCCCc1cc(C)oc(=O)c1	> 50	23.9	11	25	28.4	> 50	29.5	26	0	0	21	–	12.5
Cc1cc(C#Cc2ccc([N+](=O)[O-])cc2)cc(=O)o1	–	6.8	0	0	–	–	10.2	9	0	0	6	–	–
Cc1cc(-c2ccc(Cl)cc2)cc(=O)o1	> 50	20.5	0	20	22.7	> 50	–	0	0	20	18	22.7	–
Cc1cc(CCc2ccccc2)cc(=O)o1	> 50	20.5	0	20	22.7	> 50	11.4	10	0	0	18	–	–
COc1ccc(-c2cc(C)oc(=O)c2)cc1	> 50	19.3	0	20	22.7	> 50	22.7	20	0	0	17	–	–
CCCCCCC#Cc1cc(C)oc(=O)c1	3.4	19.3	0	17	19.3	20.3	54.5	48	0	18	17	20.5	–
CCCCCc1cc(C)oc(=O)c1	> 50	26.1	0	22	25	> 50	25	22	0	0	23	–	–
Cc1cc(-c2ccccc2)cc(=O)o1	> 50	20.5	0	20	22.7	> 50	–	0	0	18	18	20.5	–
Cc1ccc(-c2cc(C)oc(=O)c2)cc1	> 50	21.6	0	18	20.4	> 50	–	0	0	0	19	–	–
Cc1cc(C#Cc2ccccc2)cc(=O)o1	1.8	21.6	0	20	22.7	4	42	37	0	0	19	–	–
CCCCCCCCc1cc(C)oc(=O)c1	–	21.6	20	22	25	–	34.1	30	0	18	19	20.5	22.7
CCC/C=C/c1cc(C)oc(=O)c1	–	18.2	16	19	21.6	–	31.8	28	0	20	16	22.7	18.2
CCCC/C=C/c1cc(C)oc(=O)c1	–	20.5	24	18	20.5	–	45.5	40	0	0	18	–	27.3
CCOCCc1cc(C)oc(=O)c1	> 50	–	–	–	–	> 50	–	0	–	–	–	–	–
Cc1cc(-c2ccc(C=O)cc2)cc(=O)o1	19.2	20.5	0	15	17	26	15.9	14	0	18	18	20.5	–
CCCCC#Cc1cc(C)oc(=O)c1	7	19.3	20	20	22.7	15.5	51.1	45	0	0	17	–	22.7

Reference: ChEMBL document CHEMBL1135862, “Bioactive 4-substituted-6-methyl-2-pyrones with promising cytotoxicity against A2780 and K562 cell lines” (Bioorg Med Chem Lett, 2002)
